Test results: ChEMBL document CHEMBL3808379, “Isouronium and N-hydroxyguanidinium derivatives as Cell growth inhibitors: A comparative study” (Eur J Med Chem, 2016)
Values belong to the compound of their own block, whether it stands above or below them.

What was measured:
[1] = Binding affinity to salmon sperm DNA assessed as increase in thermal melting temperature by spectrophotometric analysis; settings: Salmonidae
[2] = Cytotoxicity against human HL60 cells assessed as cell viability reduction incubated for 72 hrs by alamar blue assay; assay type: functional, cell-based; settings: HL-60, 72 h
Outline: (§1)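 HL-60 cells in log phase, 40,000 per well, were treated in triplicate with compound at 10–100 µM (final, 1:100 from ddH2O stocks) or 1% ddH2O vehicle for 72 h at 37 °C. AlamarBlue was then added for 4.5 h in the dark and fluorescence read at ex 544/em 590 nm. Viability is blank-subtracted and expressed as % of vehicle. IC50 comes from a sigmoidal fit; ≥3 independent experiments.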

[3] = Cytotoxicity against human Kelly cells assessed as cell viability reduction incubated for 72 hrs by alamar blue assay; assay type: functional, cell-based
Outline: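 Kelly cells, 6000 per well, were allowed to attach for 24 h, then treated in triplicate at 0.1–100 µM final or with ddH2O vehicle for 72 h at 37 °C. AlamarBlue was added for 4.5 h in the dark and fluorescence read at ex 544/em 590 nm. Blank-subtracted % of vehicle; IC50 from a sigmoidal dose-response fit; ≥3 independent experiments.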

[4] = Cytotoxicity against human HL60 cells assessed as cell viability reduction at 100 uM incubated for 72 hrs by alamar blue assay; assay type: functional; settings: HL-60, 72 h; outline: as §1
[5] = Cell cycle arrest in human HL60 cells assessed as accumulation at pre-G1 phase at 50 uM after 24 hrs by propidium iodide staining-based flow cytometric analysis (reference value: 0.81 +/- 0.11%); assay type: functional; settings: HL-60
[6] = Cell cycle arrest in human HL60 cells assessed as accumulation at pre-G1 phase at 50 uM after 48 hrs by propidium iodide staining-based flow cytometric analysis (reference value: 1.41 +/- 0.32%); assay type: functional; settings: HL-60
[7] = Cell cycle arrest in human HL60 cells assessed as accumulation at pre-G1 phase at 50 uM after 72 hrs by propidium iodide staining-based flow cytometric analysis (reference value: 2.21 +/- 0.57%); assay type: functional; settings: HL-60
[8] = Cell cycle arrest in human HL60 cells assessed as accumulation at G0/G1 phase at 50 uM after 24 hrs by propidium iodide staining-based flow cytometric analysis (reference value: 56.05 +/- 1.4%); assay type: functional; settings: HL-60
[9] = Cell cycle arrest in human HL60 cells assessed as accumulation at G0/G1 phase at 50 uM after 48 hrs by propidium iodide staining-based flow cytometric analysis (reference value: 58.77 +/- 2.33%); assay type: functional; settings: HL-60
[10] = Cell cycle arrest in human HL60 cells assessed as accumulation at G0/G1 phase at 50 uM after 72 hrs by propidium iodide staining-based flow cytometric analysis (reference value: 59.5 +/- 1.5%); assay type: functional; settings: HL-60
[11] = Cell cycle arrest in human HL60 cells assessed as accumulation at S phase at 50 uM after 24 hrs by propidium iodide staining-based flow cytometric analysis (reference value: 24.46 +/- 1.15%); assay type: functional; settings: HL-60
[12] = Cell cycle arrest in human HL60 cells assessed as accumulation at S phase at 50 uM after 48 hrs by propidium iodide staining-based flow cytometric analysis (reference value: 24.29 +/- 1.37%); assay type: functional; settings: HL-60
[13] = Cell cycle arrest in human HL60 cells assessed as accumulation at S phase at 50 uM after 72 hrs by propidium iodide staining-based flow cytometric analysis (reference value: 23.58 +/- 1.38%); assay type: functional; settings: HL-60
[14] = Cell cycle arrest in human HL60 cells assessed as accumulation at G2/M phase at 50 uM after 24 hrs by propidium iodide staining-based flow cytometric analysis (reference value: 16.73 +/- 0.59%); assay type: functional; settings: HL-60
[15] = Cell cycle arrest in human HL60 cells assessed as accumulation at G2/M phase at 50 uM after 48 hrs by propidium iodide staining-based flow cytometric analysis (reference value: 11.35 +/- 1.05%); assay type: functional; settings: HL-60
[16] = Cell cycle arrest in human HL60 cells assessed as accumulation at G2/M phase at 50 uM after 72 hrs by propidium iodide staining-based flow cytometric analysis (reference value: 10.53 +/- 0.81%); assay type: functional; settings: HL-60
[17] = Cell cycle arrest in human HL60 cells assessed as accumulation at polyploid Gn phase at 50 uM after 24 hrs by propidium iodide staining-based flow cytometric analysis (reference value: 2.96 +/- 0.79%); assay type: functional; settings: HL-60
[18] = Cell cycle arrest in human HL60 cells assessed as accumulation at polyploid Gn phase at 50 uM after 48 hrs by propidium iodide staining-based flow cytometric analysis (reference value: 3.02 +/- 0.56%); assay type: functional; settings: HL-60
[19] = Cell cycle arrest in human HL60 cells assessed as accumulation at polyploid Gn phase at 50 uM after 72 hrs by propidium iodide staining-based flow cytometric analysis (reference value: 3.43 +/- 0.48%); assay type: functional; settings: HL-60
[20] = Dissociation constant, pKa of the compound; assay type: physicochemical

ΔTm [1]: 2 °C
SMILES: N=C(N)Oc1ccc(Cc2ccc(O)cc2)cc1
IC50 [2]: > 100 µM

ΔTm [1]: 2 °C
SMILES: N=C(N)Oc1ccc(NC(=O)c2ccc(OC(=N)N)cc2)cc1
IC50 [2]: > 100 µM | IC50 [3]: > 100 µM

ΔTm [1]: 6 °C
SMILES: N=C(N)Oc1ccc(Sc2ccc(OC(=N)N)cc2)cc1
IC50 [2]: 57.4 µM | IC50 [3]: 28.7 µM | inhibition at 100 µM [4]: 95.8% | Activity [5]: 1.46% | Activity [6]: 2.25% | Activity [7]: 4.87% | Activity [8]: 52% | Activity [9]: 38.3% | Activity [10]: 35.5% | Activity [11]: 26.9% | Activity [12]: 21.9% | Activity [13]: 15.6% | Activity [14]: 18.1% | Activity [15]: 29.1% | Activity [16]: 21.9% | Activity [17]: 3.11% | Activity [18]: 8.42% | Activity [19]: 22%

SMILES: c1ccc(NC2=NCCN2)cc1
pKa [20]: 9.16
